CHOP UPR activ = activators of apoptotic arm of unfolded protein response (CHOP). AID 449763. activation, % at 10 µM. 0.34% of 330,000 active. CHO-CHOP luciferase reporter, UPR activation, luminescence; percent of tunicamycin response over DMSO baseline;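 active means at 10 µM dose, activation of 40% or more, normalized to positive control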;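 further: 100% = tunicamycin at 10 µg/mL and 0% = DMSO alone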
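System: CHO CHOP reporter cells. Amount: 500 cells per well. Buffer or medium: F12 medium, 10% FBS. Compound dosing: one dose, 10 µM in 0.5% DMSO. Incubation: 6 h compound exposure at 37 °C after overnight seeding. Technique: Steady-Glo luciferase luminescence. Benchmarks: tunicamycin and DMSO controls.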
CHOP inhibitor = blocks CHOP induction under ER stress. CHO-K1 CHOP-promoter luciferase, tunicamycin-induced, 15-18 h. inhibition, % at 10 µM. 3.8% of 220,000 active. AID 2732;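 active means compounds that reduced the stress-induced luciferase reporter signal by more than about 70% of percent inhibition, limit read from the data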;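 further: 0% = tunicamycin plus vehicle and 100% = wells without tunicamycin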
Hep lipid drop = modulators of hepatic lipid droplet formation; inhibition, % at 6.5 µM; AID 1656; AML12 mouse hepatocytes, oleate lipid droplets, BODIPY imaging; 0.4% of 240,000 active;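 active means lipid droplet intensity inhibited by at least 50%, with more than 500 cells counted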
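Technique: fluorescence imaging, 20x objective, two fields per well / Assay system: AML12 hepatocytes (mouse) / Measure: % inhibition of lipid droplet signal / Doses: 6.5 µM single-point dosing / Incubation: overnight exposure / Reagent: 100 µM oleic acid challenge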
ANO1 block = inhibitors of mouse TMEM16A calcium-activated chloride channel; normalized B-score (activity score, 25-100; higher = stronger inhibition) at 10 µM; Q8BHY3; 1.2% of 310,000 active; HEK293 TMEM16A/YFP iodide influx fluorescence, ionomycin;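 active means ratio plate-corrected score three or more library SD toward inhibition, starting fluorescence score within five deviations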;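 further: score derived from kinetic fluorescence span divided by baseline fluorescence per well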
Target sequence (Q8BHY3 whole entry, looked up): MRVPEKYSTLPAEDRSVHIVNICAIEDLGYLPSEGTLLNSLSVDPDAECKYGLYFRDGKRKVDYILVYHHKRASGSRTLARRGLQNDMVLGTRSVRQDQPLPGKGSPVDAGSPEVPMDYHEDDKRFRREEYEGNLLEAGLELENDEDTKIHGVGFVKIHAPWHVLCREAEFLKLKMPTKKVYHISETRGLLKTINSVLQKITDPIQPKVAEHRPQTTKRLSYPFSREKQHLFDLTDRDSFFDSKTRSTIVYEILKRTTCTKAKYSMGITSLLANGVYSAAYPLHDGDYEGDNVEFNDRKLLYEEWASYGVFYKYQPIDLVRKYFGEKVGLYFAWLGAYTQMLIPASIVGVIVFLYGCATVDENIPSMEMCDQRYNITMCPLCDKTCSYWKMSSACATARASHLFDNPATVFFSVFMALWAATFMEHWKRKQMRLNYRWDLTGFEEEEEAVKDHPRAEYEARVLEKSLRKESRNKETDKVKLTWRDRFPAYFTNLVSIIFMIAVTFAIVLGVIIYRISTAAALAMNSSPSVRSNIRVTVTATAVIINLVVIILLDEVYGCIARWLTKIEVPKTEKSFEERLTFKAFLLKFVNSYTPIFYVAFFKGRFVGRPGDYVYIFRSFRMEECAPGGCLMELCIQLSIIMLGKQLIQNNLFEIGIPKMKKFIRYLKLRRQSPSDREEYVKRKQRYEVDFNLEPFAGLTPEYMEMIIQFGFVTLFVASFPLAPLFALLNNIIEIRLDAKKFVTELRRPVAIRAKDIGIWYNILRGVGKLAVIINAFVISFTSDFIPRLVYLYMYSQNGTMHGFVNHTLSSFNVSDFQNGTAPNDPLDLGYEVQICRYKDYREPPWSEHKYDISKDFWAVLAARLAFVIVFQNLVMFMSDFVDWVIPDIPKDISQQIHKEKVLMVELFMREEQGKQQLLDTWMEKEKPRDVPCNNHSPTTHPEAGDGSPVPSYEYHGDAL
UPR XBP1 act = activators of adaptive arm of unfolded protein response (XBP1); CHO-XBP1 luciferase reporter, IRE1-XBP1 UPR activation, luminescence; percent of tunicamycin response, DMSO as zero; activation, % at 20 µM; 0.33% of 330,000 active;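 active means versus positive control, 20 µM dose yields 30% or more activation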;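 further: 100% = tunicamycin at 10 µg/mL and 0% = DMSO only wells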
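Material: CHO-XBP1 cells stably carrying IRE1-XBP1-driven luciferase reporter | Medium: F12 with 10% serum | Compound dosing: 20 µM single concentration, DMSO 1% | Incubation: Overnight seeding at 37 °C, 6 h compound treatment at 37 °C | Detection: Steady-Glo luminescence read | Read-out basis: % activation of reporter signal versus tunicamycin and DMSO controls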
TMEM16A act = mouse TMEM16A channel activation, primary screen; AID 623877; B-score at 10 µM; Q8BHY3; HEK293 TMEM16A/YFP-H148Q/I152L, iodide quench fluorescence; stronger effect = lower value; 0.3% of 340,000 active;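 active means fluorescence-ratio B-score plate-corrected deviation score at least 3 library SD below zero, with starting fluorescence score within 5 deviations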;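 further: channel opened by trigger with iodide after compound preincubation; score built on the fluorescence ratio of max minus min over baseline; more negative score means more quench and so TMEM16A activation or potentiation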
Starred values were filed as active, the others as inactive; i = inactive; u = inconclusive; x = no result given. Only some compounds are listed: those with a hit (about 4.2% of all), similar ones and a draw of the others.

SMILES | CHOP UPR activ | CHOP inhibitor | Hep lipid drop | ANO1 block | UPR XBP1 act | TMEM16A act
CCc1ncc(C)nc1CC | -0.1 | -15.2 | 11.9 | 100* | -3.4 | i
COC(=O)C(OC(=O)c1ccccc1)C(C)Br (stereo not given) | -0.1 | x | x | x | 0.4 | i
COc1cc(C(=O)O/N=C2/C=CC(=O)C(C)=C2C)cc(OC)c1OC | x | 39.8 | x | x | x | i
Cn1c(=O)c(C(=O)c2ccccc2)c(O)c2ccccc21 | -1.5 | x | x | i | -1.2 | i
Oc1ccc(Br)cc1/C=N/n1cnc2ccccc21 | 4.6 | 73.9* | x | i | 5.7 | i
Cn1c(=O)c2c(nc(NC3CCCCC3)n2CC(=O)C23CC4CC(CC(C4)C2)C3)n(C)c1=O | -0.9 | 81.2* | -7.0 | i | 3.3 | i
NC(=O)c1nc(C2CCCCC2)nc2c1[nH]c(=O)n2-c1ccc(F)cc1 | -0.1 | 88.7* | x | i | 3.8 | i
CCc1ccc2oc(-c3cc(N)ccc3O)nc2c1 | -8.0 | 77.5* | 1.1 | i | -15.4 | i
CC(C)C(=O)N1CCN(c2ccc(NC(=O)c3ccc4c(c3)OCCO4)cc2Cl)CC1 | 6.4 | 23.9 | 12.4 | 100* | -1.8 | i
CC1(C)SC(=S)N(/N=C/c2ccc(O)cc2)C1N(O)C(=O)Nc1ccc([N+](=O)[O-])cc1 (stereo not given) | -2.0 | 47.9 | x | 100* | 7.5 | i
Cc1ccc(NC(=O)Cn2c(O)c(N=NC(=O)c3ccncc3)c3ccccc32)cc1 | 20.0 | 52.1 | 8.7 | i | -2.4 | i
CCOC(=O)N1N=C(CC)CC1(O)C(F)(F)F (stereo not given) | -1.2 | -28.6 | 0.3 | i | -0.1 | -11.2*
O=C(NNC(=O)c1ccc(Br)o1)c1csc(N2CCOCC2)n1 | 2.1 | x | x | x | -2.9 | i
O=C(CCl)N=c1sccn1Cc1ccc(Cl)cc1Cl | 42.0* | -212.3 | u | i | 0.9 | i
COc1ccc(NC(=O)CCC(=O)c2ccc(-c3ccccc3)cc2)cc1 | -0.3 | -5.7 | x | i | 3.0 | i
COC(=O)CSC1=C(C#N)C(c2ccc(C)o2)CC(=O)N1 (stereo not given) | 2.2 | -2.9 | 23.0 | i | -2.6 | i
N#C/C(=C/c1ccc(OC(=O)c2ccc(Br)s2)cc1)c1nc2ccccc2[nH]1 | x | x | x | x | x | i
Cc1ccc2nc(N3CC(=O)Nc4ccccc43)nc(-c3ccccc3)c2c1 | x | 89.3* | -0.6 | i | x | i
CN1CCS/C1=C\C=C1/SC(=S)N(CC(=O)O)C1=O | x | 3.2 | 25.4 | x | x | i
C#CCN1C=C(C(=O)OCC)C(C)NS1(=O)=O (stereo not given) | 1.1 | x | x | x | 4.1 | i
CCOc1ccc(C(=O)NCC(C)C)cc1 | -0.4 | 3.2 | -0.8 | i | -0.1 | i
O=[N+]([O-])c1ccc(N=Nc2ccc(O)cc2O)cc1 | 6.4 | 41.9 | x | 100* | 1.6 | i
Nc1c(C(O)(C(F)(F)F)C(F)(F)F)cc(C(O)(C(F)(F)F)C(F)(F)F)c2ccccc12 | 4.6 | 94.5* | -5.9 | i | -1.4 | i
CN(CC(=O)NCCc1ccc(Cl)cc1)S(=O)(=O)c1cccs1 | 2.9 | x | -1.2 | i | 7.4 | i
CCc1noc(C)c1C(=O)Nc1nc(-c2ccc(Cl)cc2Cl)cs1 | -2.0 | 72.9* | -16.2 | i | -0.9 | i
SMILES | CHOP UPR activ | CHOP inhibitor | Hep lipid drop | ANO1 block | UPR XBP1 act | TMEM16A act
O=c1[nH]c(/C=C/c2ccccc2[N+](=O)[O-])nc2ccccc12 | 9.0 | 81.6* | 16.5 | i | 2.7 | i
COC(=O)c1nccnc1C(=O)Nc1ccccc1N1CCOCC1 | 1.7 | x | 4.5 | i | -1.6 | i
O=C(NNC(=S)NC1CCCCC1)c1sc2ccccc2c1Cl | 0.7 | 16.6 | -5.2 | i | -0.1 | i
COc1ccc(C2c3sc(=O)[nH]c3SC3C4CCC(C4)C23)cc1 (stereo not given) | -2.4 | 88.4* | 23.3 | i | -2.3 | i
CCCCNC(=S)N/N=C/C1=CCC2CC1C2(C)C (stereo not given) | 1.1 | 16.2 | 15.8 | i | -0.2 | i
Cc1ccc2nc(-c3ccc(NS(=O)(=O)c4ccc(F)c(F)c4)cc3)sc2c1 | x | 85.2* | -18.8 | i | x | i
Cc1ccc(NC(=O)C2CCN(S(=O)(=O)c3ccc4c(c3)C(C)(C)C(=O)N4C)CC2)c(C)c1 | -0.2 | x | -0.9 | i | 1.1 | i
CCOC(=O)N1CCC(NC(=O)C2CCCN(Cc3nc(-c4cccc(Cl)c4)oc3C)C2)CC1 (stereo not given) | 8.4 | 84.7* | x | i | -4.1 | i
C#CCOCCOCCOCCNc1nc(N2CCN(C(=O)CCCCCCCCCCNC(=O)[C@@H](CCSC)n3cc(CCO)nn3)CC2)nc(N2CCN(C(=O)CCCCCCCCCCNC(=O)[C@H]([C@@H](C)CC)n3cc(CCCCCN)nn3)CC2)n1 | 0.9 | x | x | 100* | 4.3 | x
Cc1cccc(C)c1NC(=O)CN(C)C(=O)COc1cccc2c1OC(C)(C)C2 | -0.4 | x | x | i | -0.6 | i
Cc1onc(-c2ccccc2)c1C(=O)Nc1ncc([N+](=O)[O-])s1 | 3.0 | x | -28.1 | 100* | -8.1 | i
COc1ccc(NC(=O)CC2C(=O)N(C)C(=S)N2Cc2cccs2)cc1 (stereo not given) | -0.3 | -3.5 | -24.3 | i | 0.0 | i
C=CCN1C(=O)C(CC(=O)Nc2ccc(OCCC)cc2)N(CCCN2CCN(Cc3ccccc3)CC2)C1=S (stereo not given) | 3.8 | 94.0* | -20.2 | i | 7.2 | i
CCOC(=O)Cc1csc(SC(C)C(=O)NC2CCCCC2C)n1 (stereo not given) | 0.6 | x | x | i | -0.9 | i
C/C(=N\Nc1nnc(-c2ccccc2)c(-c2ccccc2)n1)c1cccc([N+](=O)[O-])c1 | -1.1 | 78.2* | -3.9 | i | 0.0 | i
CN(CC(=O)NCc1ccc(F)cc1)CC(=O)Nc1ccc(Cl)c(C(F)(F)F)c1 | 3.9 | x | -19.3 | 100* | -5.2 | i
Cn1c(=O)c2c(nc(NC3CCCCC3)n2Cc2ccccc2)n(C)c1=O | 2.1 | 17.5 | -1.1 | i | 0.8 | i
CC(C)c1cc(C(=O)N2CCN(C(c3ccccc3)c3ccccc3)CC2)no1 | -0.3 | 81.6* | 2.8 | i | -4.6 | i
COc1cccc2cc(C(=O)NC3CC4CCC3C4)oc12 (stereo not given) | 3.9 | x | 4.9 | i | 1.3 | i
CC(=O)N(Cc1ccccc1)C(CC(=O)NCc1ccccc1)C(=O)O (stereo not given) | x | x | x | x | x | i
Cc1ccc(NC(=O)c2ccc(-c3nn(C)c(=O)c4ccccc34)cc2)c(C)c1 | -1.1 | 18.7 | 7.8 | i | -0.3 | i

Assay outcomes: PubChem BioAssay, several laboratories
